{"source": "ChEMBL document CHEMBL3414471", "about": "(J Med Chem, 2015)", "key": {"[1]": {"target": "T1, 5-hydroxytryptamine receptor 2B (Homo sapiens, UniProt P41595)", "T1 sequence (P41595 whole entry)": "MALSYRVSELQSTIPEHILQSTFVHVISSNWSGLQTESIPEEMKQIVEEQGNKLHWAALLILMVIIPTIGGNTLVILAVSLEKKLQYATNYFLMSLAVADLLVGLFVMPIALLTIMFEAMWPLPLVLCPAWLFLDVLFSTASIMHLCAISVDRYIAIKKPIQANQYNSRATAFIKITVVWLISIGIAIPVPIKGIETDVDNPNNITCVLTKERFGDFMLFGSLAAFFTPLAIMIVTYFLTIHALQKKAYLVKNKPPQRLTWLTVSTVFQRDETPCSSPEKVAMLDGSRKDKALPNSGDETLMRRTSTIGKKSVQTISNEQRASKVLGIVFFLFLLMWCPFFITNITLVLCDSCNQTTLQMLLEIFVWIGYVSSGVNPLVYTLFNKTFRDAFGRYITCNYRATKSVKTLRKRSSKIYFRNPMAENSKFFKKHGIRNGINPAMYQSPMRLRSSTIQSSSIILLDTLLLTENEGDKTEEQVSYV", "assay": "Agonist activity at human 5-HT2B receptor expressed in HEK293 cells assessed as calcium flux by FLIPR assay relative to 5-HT", "type": "functional, cell-based", "how_it_was_run": "(§1)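 Flp-In-293 cells stably expressing human 5-HT2A, 5-HT2B or 5-HT2C-INI; grown 24–48 h in DMEM/10% dialyzed FBS, plated on poly-L-Lys at 12000 cells/well in 1% dialyzed FBS for 24 h. Loaded 1 h at 37 °C with calcium dye in HBSS, 20 mM Hepes pH 7.40, 2.5 mM probenecid.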"}, "[2]": {"target": "T1, 5-hydroxytryptamine receptor 2B", "assay": "Agonist activity at human 5-HT2B receptor expressed in HEK293 cells assessed as calcium flux by FLIPR assay", "type": "functional, cell-based"}, "[3]": {"species_on_record": "Homo sapiens", "assay": "Selectivity ratio of EC50 for human 5-HT2B receptor to EC50 for human 5HT2C receptor"}, "[4]": {"target": "T2, 5-hydroxytryptamine receptor 2A (Homo sapiens, UniProt P28223)", "T2 sequence (P28223 whole entry)": "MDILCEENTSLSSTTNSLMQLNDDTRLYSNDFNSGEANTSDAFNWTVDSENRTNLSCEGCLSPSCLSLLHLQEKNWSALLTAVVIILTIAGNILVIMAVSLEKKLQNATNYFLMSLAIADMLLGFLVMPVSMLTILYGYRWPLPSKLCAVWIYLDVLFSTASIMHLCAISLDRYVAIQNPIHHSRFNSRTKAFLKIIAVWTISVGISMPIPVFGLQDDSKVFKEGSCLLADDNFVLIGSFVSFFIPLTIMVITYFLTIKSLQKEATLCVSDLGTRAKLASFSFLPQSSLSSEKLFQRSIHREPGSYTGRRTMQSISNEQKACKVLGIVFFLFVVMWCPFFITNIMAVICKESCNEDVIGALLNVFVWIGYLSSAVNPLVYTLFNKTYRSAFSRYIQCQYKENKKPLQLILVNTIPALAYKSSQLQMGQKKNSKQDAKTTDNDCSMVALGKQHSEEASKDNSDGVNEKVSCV", "assay": "Agonist activity at human 5-HT2A receptor expressed in HEK293 cells assessed as calcium flux at 10 uM by FLIPR assay", "type": "functional, cell-based", "how_it_was_run": "(§2)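 Flp-In-293 cells stably expressing human 5-HT2A, 5-HT2B or 5-HT2C-INI, grown in DMEM with 10% dialyzed FBS, then plated for 24 h in 1% dialyzed FBS. Cells were loaded 1 h at 37 °C with calcium dye in Hepes-buffered HBSS, pH 7.40, containing 2.5 mM probenecid. FLIPR read 10 s baseline, then 120 s after drug addition.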"}, "[5]": {"target": "T3, 5-hydroxytryptamine receptor 2C (Homo sapiens, UniProt P28335)", "T3 sequence (P28335 whole entry)": "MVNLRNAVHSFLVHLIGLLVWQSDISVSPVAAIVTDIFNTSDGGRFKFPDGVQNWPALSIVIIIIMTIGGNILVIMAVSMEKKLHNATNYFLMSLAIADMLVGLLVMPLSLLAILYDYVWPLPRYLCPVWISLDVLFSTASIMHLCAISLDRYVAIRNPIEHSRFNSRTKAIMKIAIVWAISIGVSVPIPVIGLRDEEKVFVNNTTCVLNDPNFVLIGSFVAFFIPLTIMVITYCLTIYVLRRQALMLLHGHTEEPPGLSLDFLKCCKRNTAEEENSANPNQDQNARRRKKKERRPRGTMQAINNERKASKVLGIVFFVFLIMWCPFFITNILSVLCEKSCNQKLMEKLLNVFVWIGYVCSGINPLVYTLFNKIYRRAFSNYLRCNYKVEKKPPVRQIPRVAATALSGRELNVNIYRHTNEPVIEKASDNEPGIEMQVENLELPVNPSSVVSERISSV", "assay": "Agonist activity at human 5-HT2C receptor expressed in HEK293 cells assessed as calcium flux by FLIPR assay", "type": "functional, cell-based"}, "[6]": {"target": "T4, 5-hydroxytryptamine receptor 2C (Homo sapiens) (UniProt P28335)", "T4 sequence (whole entry)": "T3 sequence (P28335 whole entry)", "assay": "Agonist activity at human 5-HT2C receptor expressed in HEK293 cells assessed as calcium flux by FLIPR assay relative to 5-HT", "type": "functional, cell-based", "how_it_was_run": "as §1"}, "[7]": {"target": "T5, CYP2B6 (Homo sapiens, UniProt P20813)", "T5 sequence (P20813 whole entry)": "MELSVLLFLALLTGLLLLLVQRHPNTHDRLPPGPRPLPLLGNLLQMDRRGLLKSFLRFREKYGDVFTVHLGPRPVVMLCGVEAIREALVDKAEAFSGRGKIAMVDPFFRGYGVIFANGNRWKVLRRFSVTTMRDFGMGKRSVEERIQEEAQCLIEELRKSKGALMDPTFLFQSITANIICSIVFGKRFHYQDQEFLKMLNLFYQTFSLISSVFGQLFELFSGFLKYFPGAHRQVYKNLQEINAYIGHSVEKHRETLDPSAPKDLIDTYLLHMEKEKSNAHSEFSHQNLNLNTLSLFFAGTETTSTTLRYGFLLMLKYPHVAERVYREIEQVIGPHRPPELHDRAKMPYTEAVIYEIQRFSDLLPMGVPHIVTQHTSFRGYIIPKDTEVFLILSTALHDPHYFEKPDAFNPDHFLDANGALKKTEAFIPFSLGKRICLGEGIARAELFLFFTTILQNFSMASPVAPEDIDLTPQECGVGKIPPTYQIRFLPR", "assay": "Inhibition of human CYP2B6 using bupropion as substrate at 10 uM", "type": "ADME", "details": "probe bupropion"}, "[8]": {"target": "Voltage-gated inwardly rectifying potassium channel KCNH2 (Homo sapiens, UniProt Q12809)", "sequence (Q12809 whole entry)": "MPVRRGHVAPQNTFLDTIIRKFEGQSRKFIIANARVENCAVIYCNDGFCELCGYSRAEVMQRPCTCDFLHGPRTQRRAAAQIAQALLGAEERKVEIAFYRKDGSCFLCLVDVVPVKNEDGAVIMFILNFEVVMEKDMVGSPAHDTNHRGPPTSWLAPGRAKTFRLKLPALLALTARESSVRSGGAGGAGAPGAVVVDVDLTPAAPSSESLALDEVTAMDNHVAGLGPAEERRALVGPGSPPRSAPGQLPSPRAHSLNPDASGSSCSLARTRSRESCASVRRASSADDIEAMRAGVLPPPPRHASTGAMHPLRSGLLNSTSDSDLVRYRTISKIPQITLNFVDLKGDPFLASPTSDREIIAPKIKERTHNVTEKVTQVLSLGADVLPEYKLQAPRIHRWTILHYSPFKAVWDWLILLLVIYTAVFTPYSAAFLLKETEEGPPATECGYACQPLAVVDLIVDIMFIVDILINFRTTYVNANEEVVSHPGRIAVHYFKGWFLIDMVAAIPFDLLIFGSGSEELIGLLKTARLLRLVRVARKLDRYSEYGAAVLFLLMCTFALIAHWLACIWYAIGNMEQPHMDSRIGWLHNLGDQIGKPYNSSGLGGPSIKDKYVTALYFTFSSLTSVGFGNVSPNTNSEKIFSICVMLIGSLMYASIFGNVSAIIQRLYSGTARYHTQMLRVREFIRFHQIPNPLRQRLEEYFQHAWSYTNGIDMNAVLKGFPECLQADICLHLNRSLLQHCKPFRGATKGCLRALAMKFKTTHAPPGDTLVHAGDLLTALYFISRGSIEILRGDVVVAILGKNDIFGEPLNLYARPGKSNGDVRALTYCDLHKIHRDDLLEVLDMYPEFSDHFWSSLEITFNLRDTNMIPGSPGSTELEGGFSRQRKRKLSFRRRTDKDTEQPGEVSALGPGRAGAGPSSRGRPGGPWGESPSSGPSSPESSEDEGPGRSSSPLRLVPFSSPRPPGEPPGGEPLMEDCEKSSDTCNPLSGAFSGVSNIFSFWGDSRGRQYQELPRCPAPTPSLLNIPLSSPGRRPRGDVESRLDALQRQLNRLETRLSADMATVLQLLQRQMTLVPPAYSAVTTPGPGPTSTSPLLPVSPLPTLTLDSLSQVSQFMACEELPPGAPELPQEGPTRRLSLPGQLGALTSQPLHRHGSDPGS", "assay": "Inhibition of human ERG channel expressed in CHO cells by patch clamp method", "type": "cell-based", "details": "human, cho"}, "[9]": {"target": "Alpha-2A adrenergic receptor (Homo sapiens, UniProt P08913)", "sequence (P08913 whole entry)": "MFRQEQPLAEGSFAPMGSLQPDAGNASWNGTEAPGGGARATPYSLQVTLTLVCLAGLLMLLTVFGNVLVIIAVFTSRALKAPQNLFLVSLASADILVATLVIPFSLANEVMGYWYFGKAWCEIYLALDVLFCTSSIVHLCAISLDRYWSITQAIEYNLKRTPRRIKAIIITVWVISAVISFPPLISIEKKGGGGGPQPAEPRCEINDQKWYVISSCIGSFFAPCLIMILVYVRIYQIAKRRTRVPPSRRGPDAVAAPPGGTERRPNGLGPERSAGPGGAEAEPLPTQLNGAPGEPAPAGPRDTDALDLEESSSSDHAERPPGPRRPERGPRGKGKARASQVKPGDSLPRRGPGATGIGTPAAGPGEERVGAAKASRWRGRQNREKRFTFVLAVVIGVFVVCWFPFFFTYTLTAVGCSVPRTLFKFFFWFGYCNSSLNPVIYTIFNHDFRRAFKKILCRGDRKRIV", "assay": "Binding affinity to adrenergic alpha-2A receptor (unknown origin)"}, "[10]": {"target": "T6, hERG (KCNH2) (Homo sapiens, UniProt Q12809)", "T6 sequence (Q12809 whole entry)": "as the sequence (Q12809 whole entry) above", "assay": "Inhibition of human ERG channel expressed in CHO cells at 10 uM by patch clamp method", "type": "cell-based", "details": "CHO cells expressing human ERG channel", "how_it_was_run": "(§3)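 hERG current recorded in CHO cells by automated patch clamp; percent inhibition at 0.37, 1.1, 3.3, 10 and 30 µM.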"}, "[11]": {"target": "T6, hERG (KCNH2)", "assay": "Inhibition of human ERG channel expressed in CHO cells at 3.3 uM by patch clamp method", "type": "cell-based", "details": "CHO cells expressing human ERG channel", "how_it_was_run": "as §3"}, "[12]": {"target": "T6, hERG (KCNH2)", "assay": "Inhibition of human ERG channel expressed in CHO cells at 30 uM by patch clamp method", "type": "cell-based", "details": "CHO cells expressing human ERG channel", "how_it_was_run": "as §3"}, "[13]": {"target": "T2, 5-hydroxytryptamine receptor 2A", "assay": "Agonist activity at human 5-HT2A receptor expressed in HEK293 cells assessed as calcium flux by FLIPR assay", "type": "functional, cell-based"}, "[14]": {"tested_on": "Mus musculus", "assay": "Antipsychotic activity in C57BL/6J mouse assessed as reduction of amphetamine-induced locomotor activity at 10 to 20 mg/kg, ip administered 15 mins prior to amphetamine challenge measured for 105 mins by open field test relative to vehicle-treated control", "type": "functional, organism-based"}, "[15]": {"target": "T6, hERG (KCNH2)", "assay": "(§4) Inhibition of human ERG channel expressed in CHO cells at […] by patch clamp method", "type": "cell-based", "details": "CHO cells expressing human ERG channel"}, "[16]": {"target": "CYP3A4 (Homo sapiens, UniProt P08684)", "sequence (P08684 whole entry)": "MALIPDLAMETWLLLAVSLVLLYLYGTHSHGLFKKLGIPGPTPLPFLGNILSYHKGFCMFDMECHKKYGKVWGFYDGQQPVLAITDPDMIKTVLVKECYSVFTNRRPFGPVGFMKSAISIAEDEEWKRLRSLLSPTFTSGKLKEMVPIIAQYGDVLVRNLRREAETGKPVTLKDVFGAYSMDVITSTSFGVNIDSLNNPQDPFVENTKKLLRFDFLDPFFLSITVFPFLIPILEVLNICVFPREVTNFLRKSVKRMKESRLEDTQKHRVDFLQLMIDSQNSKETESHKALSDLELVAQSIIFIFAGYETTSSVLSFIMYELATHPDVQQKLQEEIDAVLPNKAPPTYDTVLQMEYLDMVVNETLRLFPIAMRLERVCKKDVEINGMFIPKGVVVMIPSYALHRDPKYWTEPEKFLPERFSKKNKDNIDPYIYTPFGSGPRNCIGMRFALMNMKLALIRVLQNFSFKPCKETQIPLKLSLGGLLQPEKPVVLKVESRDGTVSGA", "assay": "Inhibition of human CYP3A4 using midazolam as substrate at 10 uM", "type": "ADME", "details": "probe midazolam", "how_it_was_run": "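Human liver microsomes with test compound at 10 µM; percent inhibition determined using bupropion (2B6), dextromethorphan (2D6) or midazolam (3A/3A4) as probe substrates.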"}, "[17]": {"target": "T1, 5-hydroxytryptamine receptor 2B", "assay": "Agonist activity at human 5-HT2B receptor expressed in HEK293 cells assessed as calcium flux at 10 uM by FLIPR assay", "type": "functional, cell-based", "how_it_was_run": "as §2"}, "[18]": {"target": "T2, 5-hydroxytryptamine receptor 2A", "assay": "Agonist activity at human 5-HT2A receptor expressed in HEK293 cells assessed as calcium flux by FLIPR assay relative to 5-HT", "type": "functional, cell-based", "how_it_was_run": "as §1"}, "[19]": {"target": "CYP2C19 (Homo sapiens, UniProt P33261)", "sequence (P33261 whole entry)": "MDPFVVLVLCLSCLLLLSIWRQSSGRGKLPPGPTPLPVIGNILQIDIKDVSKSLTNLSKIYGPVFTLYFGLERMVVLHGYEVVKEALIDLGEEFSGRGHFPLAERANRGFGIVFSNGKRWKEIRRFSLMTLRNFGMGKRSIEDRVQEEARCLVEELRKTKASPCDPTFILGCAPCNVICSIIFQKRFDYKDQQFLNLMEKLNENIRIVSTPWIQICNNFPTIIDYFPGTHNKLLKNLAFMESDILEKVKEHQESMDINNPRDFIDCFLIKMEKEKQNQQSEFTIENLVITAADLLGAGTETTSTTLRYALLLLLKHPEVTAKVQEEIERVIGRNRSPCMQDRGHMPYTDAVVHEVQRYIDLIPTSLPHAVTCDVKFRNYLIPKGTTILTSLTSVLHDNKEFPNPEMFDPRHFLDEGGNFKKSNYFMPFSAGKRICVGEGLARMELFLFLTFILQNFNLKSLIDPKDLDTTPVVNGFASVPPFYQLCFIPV", "assay": "Inhibition of human CYP2C19 using omeprazole as substrate at 10 uM", "type": "ADME", "details": "probe omeprazole"}, "[20]": {"species_on_record": "Homo sapiens", "assay": "Selectivity ratio of EC50 for human 5-HT2A receptor to EC50 for human 5HT2C receptor"}, "[21]": {"target": "CYP2C9 (Homo sapiens, UniProt P11712)", "assay": "Inhibition of human CYP2C9 using diclofenac as substrate at 10 uM", "type": "ADME", "details": "probe diclofenac"}, "[22]": {"target": "CYP2D6 (Homo sapiens, UniProt P10635)", "assay": "Inhibition of human CYP2D6 using dextromethorphan as substrate at 10 uM", "type": "ADME", "details": "probe dextromethorphan"}, "[23]": {"target": "T6, hERG (KCNH2)", "assay": "as §4", "type": "cell-based", "details": "CHO cells expressing human ERG channel", "remark": "listed apart in the source"}}, "note": "Active and inactive are the calls of the source. The calls are words filed in the database; no cut-off is given here.", "data": [{"smiles": "CCCOc1ccc(Cl)cc1[C@H]1C[C@@H]1CN", "values": [{"measurement": "Emax", "setting": "[1]", "value": 25, "unit": "%"}, {"measurement": "EC50", "setting": "[2]", "value": 3440, "unit": "nM"}, {"measurement": "Ratio EC50", "setting": "[3]", "value": 33}, {"measurement": "Activity", "setting": "[4]", "value": "inactive"}, {"measurement": "EC50", "setting": "[5]", "value": 103, "unit": "nM"}, {"measurement": "Emax", "setting": "[6]", "value": 72, "unit": "%"}]}, {"smiles": "Cl.NC[C@H]1C[C@@H]1c1cc(F)ccc1OCCF", "values": [{"measurement": "inhibition at 10 µM", "setting": "[7]", "value": 6, "unit": "%"}, {"measurement": "inhibition (INH)", "setting": "[8]", "value": "Dose-dependent effect"}, {"measurement": "Ki", "setting": "[9]", "value": "< 1000", "unit": "nM"}, {"measurement": "inhibition at 10 µM", "setting": "[10]", "value": 25, "unit": "%"}, {"measurement": "inhibition at 3.3 µM", "setting": "[11]", "value": 15, "unit": "%"}, {"measurement": "inhibition at 30 µM", "setting": "[12]", "value": 35, "unit": "%"}, {"measurement": "EC50", "setting": "[13]", "value": 359, "unit": "nM"}, {"measurement": "Activity", "setting": "[14]", "value": "Active"}, {"measurement": "inhibition at […]", "setting": "[15]", "value": 11, "unit": "%"}, {"measurement": "inhibition at 10 µM", "setting": "[16]", "value": 10, "unit": "%"}, {"measurement": "Activity", "setting": "[17]", "value": "inactive"}, {"measurement": "Emax", "setting": "[18]", "value": 76, "unit": "%"}, {"measurement": "inhibition at 10 µM", "setting": "[19]", "value": 26, "unit": "%"}, {"measurement": "Ratio EC50", "setting": "[20]", "value": "> 100"}, {"measurement": "EC50", "setting": "[5]", "value": 3.4, "unit": "nM"}, {"measurement": "inhibition at 10 µM", "setting": "[21]", "value": 16, "unit": "%"}, {"measurement": "Emax", "setting": "[6]", "value": 89, "unit": "%"}, {"measurement": "inhibition at 10 µM", "setting": "[22]", "value": 24, "unit": "%"}, {"measurement": "inhibition at […]", "setting": "[23]", "value": 6, "unit": "%"}]}]}
